Laboratory results reported in ChEMBL document CHEMBL1134691, “3-Phenyl-5-acyloxymethyl-2H,5H-furan-2-ones: synthesis and biological activity of a novel group of potential antifungal drugs” (2001).
≈ marks a conversion by molar mass, not a printed value.

Tests used:
Lichtheimia corymbifera [1] = test: In vitro inhibition of Absidia corymbifera 272 growth for 24 hours.; assay type: functional; settings: Lichtheimia corymbifera, 24 h; read-out: MIC
Outline: (§1)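 Filamentous isolates tested by microdilution per NCCLS M27-A in RPMI 1640 plus L-glutamine, buffered with 0.165 M MOPS to pH 7.0. Final inoculum 5 × 10^3 cfu/mL. Compounds in DMSO (final ≤2%), 2-fold series over 1000–0.24 µmol/L. Plates held at 35 °C and read visually after 24 and 48 h. MIC taken as 80% inhibition of control growth; determined twice in duplicate.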

Lichtheimia corymbifera [2] = test: In vitro inhibition of Absidia corymbifera 272 growth for 48 hours.; assay type: functional; settings: Lichtheimia corymbifera, 48 h; read-out: MIC; outline: as §1
Pichia kudriavzevii [3] = test: Inhibition of Candida krusei ATCC 6258 growth for 24 hours in vitro.; assay type: functional; settings: ATCC 6258, 24 h
Outline: (§2)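 NCCLS M27-A broth microdilution in RPMI 1640 with L-glutamine and 0.165 M MOPS, pH 7.0. Isolates kept on Sabouraud dextrose agar. Inoculum 5 × 10^3 cfu/mL final. Compounds were diluted in DMSO (≤2% final) and tested in 2-fold dilutions of 1000–0.24 µmol/L. Incubation at 35 °C, OD540 read at 24 and 48 h. MIC = 80% growth inhibition versus control; assays run twice in duplicate.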

Pichia kudriavzevii [4] = test: Inhibition of Candida krusei ATCC 6258 growth for 48 hours in vitro.; assay type: functional; settings: ATCC 6258, 48 h; outline: as §2
Pichia kudriavzevii [5] = test: Inhibition of Candida krusei E28 growth for 24 hours in vitro.; assay type: functional; outline: as §2
Pichia kudriavzevii [6] = test: Inhibition of Candida krusei E28 growth for 48 hours in vitro.; assay type: functional; outline: as §2
Aspergillus fumigatus [7] = test: Inhibition of Aspergillus fumigatus 231 growth for 48 hours in vitro.; assay type: functional; settings: Aspergillus fumigatus, 48 h; read-out: MIC; outline: as §1
Clavispora lusitaniae [8] = test: Inhibition of Candida lusitaniae 2446/I growth for 24 hours in vitro.; assay type: functional; settings: Clavispora lusitaniae, 24 h; read-out: MIC; outline: as §2
Clavispora lusitaniae [9] = test: Inhibition of Candida lusitaniae 2446/I growth for 48 hours in vitro.; assay type: functional; settings: Clavispora lusitaniae, 48 h; read-out: MIC; outline: as §2
Candida parapsilosis [10] = test: Inhibition of Candida parapsilosis ATCC 22019 growth for 24 hours in vitro.; assay type: functional; settings: Lodderomyces parapsilosis, ATCC 22019, 24 h; outline: as §2
Candida parapsilosis [11] = test: Inhibition of Candida parapsilosis ATCC 22019 growth for 48 hours in vitro.; assay type: functional; settings: Lodderomyces parapsilosis, ATCC 22019, 48 h; outline: as §2
Candida albicans [12] = test: Inhibition of Candida albicans ATCC 44859 growth for 24 hours in vitro.; assay type: functional; settings: Candida albicans, ATCC 44859, 24 h; read-out: MIC; outline: as §2
Candida albicans [13] = test: Inhibition of Candida albicans ATCC 44859 growth for 48 hours in vitro.; assay type: functional; settings: Candida albicans, ATCC 44859, 48 h; read-out: MIC; outline: as §2
Candida albicans [14] = test: Inhibition of Candida albicans ATCC 90028 for 24 hours in vitro.; assay type: functional; settings: ATCC 90028, 24 h; outline: as §2
Candida albicans [15] = test: Inhibition of Candida albicans ATCC 90028 for 48 hours in vitro.; assay type: functional; settings: ATCC 90028, 48 h; outline: as §2
Nakaseomyces glabratus [16] = test: Inhibition of Candida glabrata 20/I growth for 24 hours in vitro.; assay type: functional; outline: as §2
Nakaseomyces glabratus [17] = test: Inhibition of Candida glabrata 20/I growth for 48 hours in vitro.; assay type: functional; outline: as §2
Candida tropicalis [18] = test: Inhibition of Candida tropicalis 156 growth for 24 hours in vitro.; assay type: functional; outline: as §2
Trichosporon beigelii [19] = test: Inhibition of Trichosporon beigelli 1188 for 24 hours in vitro.; assay type: functional; settings: Trichosporon beigelii, 24 h; read-out: MIC
Outline: (§3)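 Microdilution following NCCLS M27-A. Medium: RPMI 1640 with L-glutamine, 0.165 M MOPS, pH 7.0. Final inoculum 5 × 10^3 cfu/mL. Compounds dissolved in DMSO, final ≤2%, serially halved from 1000 to 0.24 µmol/L. Incubated at 35 °C and read at 24 and 48 h. MIC defined as 80% inhibition of control growth; run twice in duplicate.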

Trichosporon beigelii [20] = test: Inhibition of Trichosporon beigelli 1188 for 48 hours in vitro.; assay type: functional; settings: Trichosporon beigelii, 48 h; read-out: MIC; outline: as §3
[21] = Inhibition of Trichophyton mentagrophytes 445 growth for 72 hours in vitro.; assay type: functional, Arthroderma benhamiae; settings: Trichophyton benhamiae, 72 h; read-out: MIC
Outline: (§4)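 Dermatophyte grown in MOPS-buffered (0.165 M, pH 7.0) RPMI 1640 containing L-glutamine, in an M27-A microdilution format. Inoculum 5 × 10^3 cfu/mL final. Compounds from DMSO stocks (≤2% final), 2-fold dilutions 1000–0.24 µmol/L. Incubated at 35 °C, growth judged visually at 72 and 120 h. MIC endpoint is 80% inhibition relative to control; measured twice in duplicate.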

[22] = Inhibition of Trichophyton mentagrophytes 445 growth for 120 hours in vitro.; assay type: functional, Arthroderma benhamiae; settings: Trichophyton benhamiae, 120 h; read-out: MIC; outline: as §4
Aspergillus fumigatus [23] = test: Inhibition of Aspergillus fumigatus 231 growth for 24 hours in vitro.; assay type: functional; settings: Aspergillus fumigatus, 24 h; read-out: MIC; outline: as §1
Candida tropicalis [24] = test: Inhibition of Candida tropicalis 156 growth for 48 hours in vitro.; assay type: functional; outline: as §2
[25] = Pichia kudriavzevii, read-out: MIC
[26] = Pichia kudriavzevii, 24 h, read-out: MIC
[27] = Pichia kudriavzevii, 48 h, read-out: MIC
[28] = Candida albicans, read-out: MIC
[29] = Nakaseomyces glabratus, 24 h, read-out: MIC
[30] = Nakaseomyces glabratus, 48 h, read-out: MIC

MIC (Lichtheimia corymbifera [1]) [µM] | MIC (Lichtheimia corymbifera [2]) [µM] | MIC (Aspergillus fumigatus [7]) [µM] | MIC (Clavispora lusitaniae [8]) [µM] | MIC (Clavispora lusitaniae [9]) [µM] | MIC (Candida albicans [12]) [µM] | MIC (Candida albicans [13]) [µM] | MIC (Nakaseomyces glabratus [16]; [29]) [µM] | MIC (Nakaseomyces glabratus [17]; [30]) [µM] | MIC (Trichosporon beigelii [19]) [µM] | MIC (Trichosporon beigelii [20]) [µM] | MIC [21] [µM] | Structure (SMILES) | MIC (Pichia kudriavzevii [3]; [25]) [µM] | MIC (Pichia kudriavzevii [4]; [25]) [µM] | MIC (Pichia kudriavzevii [5]; [26]) [µM] | MIC (Pichia kudriavzevii [6]; [27]) [µM] | MIC (Candida parapsilosis [10]; read-out: MIC) [µM] | MIC (Candida parapsilosis [11]; read-out: MIC) [µM] | MIC (Candida albicans [14]; [28]) [µM] | MIC (Candida albicans [15]; [28]) [µM] | other results
125 (≈ 32.4 µg/mL) | 125 (≈ 32.4 µg/mL) | 250 (≈ 64.8 µg/mL) | 125 (≈ 32.4 µg/mL) | 250 (≈ 64.8 µg/mL) | 62.5 (≈ 16.2 µg/mL) | 250 (≈ 64.8 µg/mL) | 62.5 | 62.5 | 500 (≈ 130 µg/mL) | > 1000 | 15.6 (≈ 4.05 µg/mL) | O=C1OC(CO)C=C1c1ccc(Cl)c(Cl)c1 (stereo not given) | 250 (≈ 64.8 µg/mL) | 250 (≈ 64.8 µg/mL) | 125 (≈ 32.4 µg/mL) | 250 (≈ 64.8 µg/mL) | 250 (≈ 64.8 µg/mL) | 500 (≈ 130 µg/mL) | 250 (≈ 64.8 µg/mL) | 500 (≈ 130 µg/mL) | MIC (Candida tropicalis [18]; Candida tropicalis, 24 h, read-out: MIC): 250 µM (≈ 64.8 µg/mL); MIC [22]: 15.6 µM (≈ 4.05 µg/mL); MIC (Aspergillus fumigatus [23]): 62.5 µM (≈ 16.2 µg/mL); MIC (Candida tropicalis [24]; Candida tropicalis, 48 h, read-out: MIC): 500 µM (≈ 130 µg/mL)
31.2 (≈ 6.88 µg/mL) | 62.5 (≈ 13.8 µg/mL) | 500 (≈ 110 µg/mL) | 31.2 (≈ 6.88 µg/mL) | 125 (≈ 27.5 µg/mL) | 15.6 (≈ 3.44 µg/mL) | 62.5 (≈ 13.8 µg/mL) | 125 | 250 | 500 (≈ 110 µg/mL) | 1000 (≈ 220 µg/mL) | 15.6 (≈ 3.44 µg/mL) | COc1ccc(C2=CC(CO)OC2=O)cc1 (stereo not given) |  |  |  |  |  |  |  |  | MIC (Pichia kudriavzevii [3]): 62.5 µM (≈ 13.8 µg/mL); MIC (Pichia kudriavzevii [4]): 125 µM (≈ 27.5 µg/mL); MIC (Pichia kudriavzevii [5]): 62.5 µM (≈ 13.8 µg/mL); MIC (Pichia kudriavzevii [6]): 125 µM (≈ 27.5 µg/mL); MIC (Candida parapsilosis [10]): 250 µM (≈ 55.1 µg/mL); MIC (Candida parapsilosis [11]): 500 µM (≈ 110 µg/mL); MIC (Candida albicans [14]): 31.2 µM (≈ 6.88 µg/mL); MIC (Candida albicans [15]): 62.5 µM (≈ 13.8 µg/mL); MIC (Candida tropicalis [18]): 125 µM (≈ 27.5 µg/mL); MIC [22]: 62.5 µM (≈ 13.8 µg/mL); MIC (Aspergillus fumigatus [23]): 125 µM (≈ 27.5 µg/mL); MIC (Candida tropicalis [24]): 250 µM (≈ 55.1 µg/mL)

Structure (SMILES) | MIC (Lichtheimia corymbifera [1]) [µM] | MIC (Lichtheimia corymbifera [2]) [µM] | MIC (Aspergillus fumigatus [7]) [µM] | MIC (Clavispora lusitaniae [8]) [µM] | MIC (Clavispora lusitaniae [9]) [µM] | MIC (Candida albicans [12]) [µM] | MIC (Candida albicans [13]) [µM] | MIC (Nakaseomyces glabratus [16]; [29]) [µM] | MIC (Nakaseomyces glabratus [17]; [30]) [µM] | MIC (Trichosporon beigelii [19]) [µM] | MIC (Trichosporon beigelii [20]) [µM] | MIC [21] [µM] | MIC (Pichia kudriavzevii [3]; [25]) [µM] | MIC (Pichia kudriavzevii [4]; [25]) [µM] | MIC (Pichia kudriavzevii [5]; [26]) [µM] | MIC (Pichia kudriavzevii [6]; [27]) [µM] | MIC (Candida parapsilosis [10]; read-out: MIC) [µM] | MIC (Candida parapsilosis [11]; read-out: MIC) [µM] | MIC (Candida albicans [14]; [28]) [µM] | MIC (Candida albicans [15]; [28]) [µM] | other results
C[C@@H]1[C@H](O)[C@@H](C)/C=C/C=C/C=C/C=C/C=C/C=C/C=C/[C@H](O[C@@H]2O[C@H](C)[C@@H](O)[C@H](N)[C@@H]2O)C[C@@H]2O[C@](O)(C[C@@H](O)C[C@@H](O)[C@H](O)CC[C@@H](O)C[C@@H](O)CC(=O)O[C@H]1C)C[C@H](O)[C@H]2C(=O)O [AMPHOTERICIN B] | 2.16 (≈ 2 µg/mL) | 2.16 (≈ 2 µg/mL) | 0.54 (≈ 0.499 µg/mL) | 2.16 (≈ 2 µg/mL) | 2.16 (≈ 2 µg/mL) | 1.08 (≈ 0.998 µg/mL) | 1.08 (≈ 0.998 µg/mL) |  |  |  |  |  | 2.16 (≈ 2 µg/mL) | 4.33 (≈ 4 µg/mL) | 2.16 (≈ 2 µg/mL) | 4.33 (≈ 4 µg/mL) | 2.16 (≈ 2 µg/mL) | 2.16 (≈ 2 µg/mL) | 2.16 (≈ 2 µg/mL) | 2.16 (≈ 2 µg/mL) | MIC (Nakaseomyces glabratus [16]): 2 µg/mL; MIC (Nakaseomyces glabratus [17]): 2 µg/mL
